According to ChEMBL document CHEMBL1926683, “Synthesis and anticancer activity of 4β-alkylamidochalcone and 4β-cinnamido linked podophyllotoxins as apoptotic inducing agents” (Eur J Med Chem, 2012):
Active and inactive are the calls of the source. The calls are words filed in the database; no cut-off is given here.

What was measured:
[1] = system: A549; experiment: Induction of apoptosis in human A549 cells assessed as caspase 3 activation using Ac-DEVD as substrate at 2 uM after 48 hrs by fluorometric analysis relative to control; assay type: functional
Procedure, shortened: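 A-549 cells were seeded at 2.5 × 10⁵/well and treated. Cells were scraped into PBS, pelleted, lysed on ice 20–30 min, and cleared at 13,200 rpm. Lysate was mixed with 2X assay buffer and Ac-DEVD-AFC substrate and reacted 1 h. AFC fluorescence (ex 400, em 505 nm) was read every 5 min, expressed as fold over control. Mean of two experiments in triplicate.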

[2] = system: A549; experiment: Cell cycle arrest in human A549 cells assessed as accumulation at S phase at 5 uM after by propidium iodide staining-based fluorescence analysis (reference value: 2.74%); assay type: functional
[3] = system: A549; experiment: Induction of apoptosis in human A549 cells assessed as nuclear fragmentation at 2 uM after 24 hrs by Hoechst staining-based fluorescent microscopic analysis; assay type: functional, cell-based
Procedure, shortened: (§1)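 A-549 cells (10,000) were grown on 18-mm coverslips for 24 h, given fresh medium, then treated 24 h. Vehicle control was 0.001% DMSO. Hoechst 33258 was added to medium at […]. Apoptotic cells were quantified manually by field counts scoring cytoplasmic condensation, apoptotic bodies, nuclear fragmentation and relative fluorescence.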

[4] = system: A549; experiment: Cell cycle arrest in human A549 cells assessed as accumulation at G2/M phase at 1 uM after by propidium iodide staining-based fluorescence analysis (reference value: 9.27%); assay type: functional
[5] = system: HT-29; experiment: Anticancer activity against human HT-29 cells after 48 hrs by MTT assay; assay type: functional, cell-based; details: HT-29, 48 h
Procedure, shortened: (§2)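 MTT assay. Cells seeded at 1 × 10⁴/well in DMEM with 10% FBS and held 24 h at 37 °C in CO₂. Compounds were diluted in culture medium and added alongside vehicle controls, then incubated 48 h. MTT (5 mg/ml stock) was added for 4 h. Supernatant was removed, formazan dissolved in DMSO, and absorbance read at 540 nm.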

[6] = system: A549; experiment: Induction of apoptosis in human A549 cells assessed as cytoplasmic condensation at 2 uM after 24 hrs by Hoechst staining-based fluorescent microscopic analysis; assay type: functional, cell-based; procedure, shortened: as §1
[7] = system: A549; experiment: Induction of apoptosis in human A549 cells assessed as presence of apoptotic bodies at 2 uM after 24 hrs by Hoechst staining-based fluorescent microscopic analysis; assay type: functional, cell-based; procedure, shortened: as §1
[8] = system: ACHN; experiment: Anticancer activity against human ACHN cells after 48 hrs by MTT assay; assay type: functional, cell-based; procedure, shortened: as §2
[9] = system: MCF7; experiment: Anticancer activity against human MCF7 cells after 48 hrs by MTT assay; assay type: functional, cell-based; details: MCF7, 48 h; procedure, shortened: as §2
[10] = system: A549; experiment: Cell cycle arrest in human A549 cells assessed as accumulation at subG1 phase at 5 uM after by propidium iodide staining-based fluorescence analysis (reference value: 2.74%); assay type: functional
[11] = system: A549; experiment: Cell cycle arrest in human A549 cells assessed as accumulation at G0/G1 phase at 1 uM after by propidium iodide staining-based fluorescence analysis (reference value: 83.43%); assay type: functional
[12] = system: A549; experiment: Induction of apoptosis in human A549 cells assessed as nuclear fragmentation at 5 uM after 24 hrs by Hoechst staining-based fluorescent microscopic analysis; assay type: functional, cell-based; procedure, shortened: as §1
[13] = system: A549; experiment: Induction of apoptosis in human A549 cells assessed as induction of DNA fragmentation at 5 uM after 48 hrs by agarose gel electrophoresis; assay type: functional, cell-based
Procedure, shortened: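 A-549 cells (1 × 10⁶, six-well plates) were treated 48 h after 24 h attachment. Cells were pelleted, PBS-washed and lysed. Supernatant was treated with 10% SDS and RNase-A for 2 h at 56 °C, then proteinase K for 2 h at 37 °C. DNA was precipitated with ammonium acetate and ice-cold ethanol at −80 °C, pelleted, washed with 80% ethanol, and run for ladder pattern against a 50 bp marker.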

[14] = system: A549; experiment: Anticancer activity against human A549 cells after 48 hrs by MTT assay; assay type: functional, cell-based; details: A549, 48 h; procedure, shortened: as §2
[15] = system: A549; experiment: Cell cycle arrest in human A549 cells assessed as accumulation at G0/G1 phase at 5 uM after by propidium iodide staining-based fluorescence analysis (reference value: 83.43%); assay type: functional
[16] = system: A549; experiment: Cell cycle arrest in human A549 cells assessed as accumulation at G2/M phase at 5 uM after by propidium iodide staining-based fluorescence analysis (reference value: 9.27%); assay type: functional
[17] = system: A-375; experiment: Anticancer activity against human A375 cells after 48 hrs by MTT assay; assay type: functional, cell-based; details: A-375, 48 h; procedure, shortened: as §2
[18] = system: A549; experiment: Induction of apoptosis in human A549 cells assessed as presence of apoptotic bodies at 5 uM after 24 hrs by Hoechst staining-based fluorescent microscopic analysis; assay type: functional, cell-based; procedure, shortened: as §1
[19] = system: A549; experiment: Cell cycle arrest in human A549 cells assessed as accumulation at S phase at 1 uM after by propidium iodide staining-based fluorescence analysis (reference value: 2.74%); assay type: functional
[20] = system: A549; experiment: Cell cycle arrest in human A549 cells assessed as accumulation at subG1 phase at 1 uM after by propidium iodide staining-based fluorescence analysis (reference value: 2.74%); assay type: functional
[21] = system: A549; experiment: Induction of apoptosis in human A549 cells assessed as cytoplasmic condensation at 5 uM after 24 hrs by Hoechst staining-based fluorescent microscopic analysis; assay type: functional, cell-based; procedure, shortened: as §1

Compound | fold change (FC) [1] | Activity [2] [%] | Activity [3] | Activity [4] [%] | IC50 [5] [nM] | Activity [6] | Activity [7] | IC50 [8] [nM] | IC50 [9] [nM] | Activity [10] [%] | Activity [11] [%] | Activity [12] | Activity [13] | IC50 [14] [nM] | Activity [15] [%] | IC50 [17] [nM] | Activity [18] | Activity [19] [%] | Activity [20] [%] | Activity [21] | other results
COc1cc([C@@H]2c3cc4c(cc3[C@@H](NC(=O)/C=C/c3ccc(C(F)(F)F)cc3)[C@H]3COC(=O)[C@H]23)OCO4)cc(OC)c1OC | 4 | 10.16 | Active | 38.11 | 370 | Active | Active | 2180 | 19200 | 4.43 | 45.23 | Active | Active | 2100 | 39.84 | 18000 | Active | 9.54 | 4.51 | Active | Activity [16]: 43.39%
COc1cc([C@@H]2c3cc4c(cc3[C@@H](O[C@@H]3O[C@@H]5CO[C@@H](C)O[C@H]5[C@H](O)[C@H]3O)[C@H]3COC(=O)[C@H]23)OCO4)cc(OC)c1O [ETOPOSIDE] | 6 | – | Active | 19.21 | 1810 | Active | Active | 7610 | 680 | – | 69.82 | Active | Active | 2340 | – | 1390 | Active | 7.23 | 2.89 | Active | –
COc1cc([C@@H]2c3cc4c(cc3[C@@H](NC(=O)/C=C/c3ccccc3)[C@H]3COC(=O)[C@H]23)OCO4)cc(OC)c1OC | 4 | 8.64 | Active | 61.89 | 2360 | Active | Active | 3910 | 19700 | 2.62 | 23.39 | Active | Active | 2700 | 18.65 | 13400 | Active | 9.5 | 3.29 | Active | Activity [16]: 67.78%
